Data published in PubChem BioAssay.
Records with an inconclusive call do not appear. The source made the active and inactive calls.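 The calls were made as follows, unless noted: active = viability increase at or above a cutoff of the median across tested compounds plus 3 SD (cut at about 8.5% in these data, passing the limit was not always enough); inconclusive = some gains above the cutoff, reason not given; inactive = the rest.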

What was measured:
[1] = S. cerevisiae growth inhibition in permissive medium (OD615), pilot counter-assay for S. cerevisiae lifespan shortening project, permissive growth control (AID 705;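 active = growth inhibition above 25% in both replicates, a cutoff set 3 SD above the mean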); conditions: OD615, 24 h, at 10 µM, active compounds read high
Summary of the method: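 Material: engineered DeaD yeast; compound dosing: one dose 10 µM, DMSO 0.25% final; measure: yeast growth inhibition indicated by reduced 24 h OD615; detection: OD615 turbidity read; incubation: cells pre-grown 4 h, then 24 h compound exposure, 30 °C humidified; medium: permissive synthetic complete medium with raffinose and galactose carbon sources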

[2] = S. cerevisiae growth inhibition in restrictive medium, OD615, pilot screen, restrictive growth control, yeast lifespan reduction project (AID 706;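 active = growth inhibition above a set limit, 3 SD over mean compound inhibition, in both replicates, cut at about 43% in these data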;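 also: modified DeaD lifespan yeast strain shifted to restrictive glucose medium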); conditions: OD615, 48 h, at 10 µM, active compounds read high
Summary of the method: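 material = engineered S. cerevisiae DeaD strain | medium = glucose-based CSMM-D restrictive medium | times = 4 h pre-incubation, 48 h exposure at 30 °C | technique = OD615 absorbance reading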

[3] = doxorubicin toxicity protection in MRP-1 cells – H69AR cells, CellTiter-Glo, duplicate, MRP-1 activator project, pilot screen (AID 807); conditions: H69AR viability with doxorubicin, CellTiter-Glo luminescence; at 10 µM; active compounds read high;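 also: compound pretreatment 18-22 h then 72 h combined with doxorubicin; 0% = doxorubicin alone and 100% = vehicle without doxorubicin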
[4] = viability of HCT116 without oncogenic beta-catenin – human colon tumor cells, pilot screen (AID 823;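 active = cell viability at or below a set limit in both duplicate runs, the limit being the all-compound median minus 4 SD, cut at about 23% in these data, passing the limit was not always enough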;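 also: 0% = wells killed by 20 µM Hyamine and 100% = untreated DMSO cell wells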); conditions: HCT116 beta-catenin knockout viability, CellTiter-Glo, 60 h; at 10 µM; active compounds read low
[5] = viability of PTEN-null HCT116 cells – cell-based, HCT116 clonal line, CellTiter-Glo, pilot screen (AID 824;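 active = viability at or below 27.92% in each of two runs, the all-compound median minus 4 SD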;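 also: 0% = 20 µM Hyamine control and 100% = vehicle cell control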); conditions: HCT116 PTEN-deleted viability, 60 h, at 10 µM, active compounds read low
[6] = RAM pathway blockade in budding yeast – dse1pr::URA3 reporter, 5-FOA selection, pilot screen (AID 869;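 active = inhibition over a set limit, the all-compound mean plus 3 SD, in both replicate runs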;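 also: 0% = DMSO wells with no growth and 100% = 10 µM 1-NA-PP1 with full growth; RAM network block rescues cells from 5-FOA so hits raise OD615 growth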); conditions: S. cerevisiae dse1pr::URA3 5-FOA growth, OD615, 2 d; at 10 µM; active compounds read high; strain carries analog-sensitive mutant Cbk1 kinase
[7] = RAM signaling pathway blockade in yeast – S. cerevisiae, Pdr1DBD-CYC8 efflux-inhibited sensitized strain, primary screen (AID 1298;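 active = RAM network inhibition above 8.4% in each of two replicates, 3 SD over the compound average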;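 also: 0% = DMSO untreated cells without growth and 100% = 10 µM 1-NA-PP1 full growth; higher means more yeast growth rescued from 5-FOA killing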); conditions: S. cerevisiae cbk1-as DSE1-URA3 strain, 5-FOA growth OD615, 2 d; at 50 µM; active compounds read high

Cc1nn(-c2ccccc2)c(Cl)c1C(=O)Nc1c(C)n(C)n(-c2ccccc2)c1=O
inactive: growth inhibition [1] -9% | growth inhibition [2] -23% | viability increase [3] -0.99% | viability [4] 102% | viability [5] 94.3% | inhibition [6] 0.935% | RAM network inhibition [7] 3.15%

O=C(O)C1C2C=CC3(CN(C/C=C/c4ccccc4)C(=O)C13)O2 (configuration not stated)
inactive: growth inhibition [1] -17.1% | growth inhibition [2] -3.43% | viability increase [3] -2.86% | viability [4] 94% | viability [5] 100% | inhibition [6] 1.28% | RAM network inhibition [7] 3.71%

Nc1c(C(=O)Nc2ccc(Cl)cc2)oc2ccccc12
inactive: growth inhibition [1] -21% | growth inhibition [2] -20.9% | viability increase [3] -4.54% | viability [4] 75.3% | viability [5] 72.9% | inhibition [6] 2.38% | RAM network inhibition [7] 2.51%

CC(C)CCNC(=O)CCS(=O)(=O)c1cccc2nonc12
inactive: growth inhibition [1] -8.87% | growth inhibition [2] -22.1% | viability increase [3] -1.75% | viability [4] 105% | viability [5] 103% | inhibition [6] 1.04% | RAM network inhibition [7] 4.52%

CSc1nnc(NC(=O)c2cc3ccccc3oc2=O)s1
inactive: growth inhibition [1] -6.82% | growth inhibition [2] -6.74% | viability increase [3] -2.29% | viability [4] 93.8% | viability [5] 95.5% | inhibition [6] 1.24% | RAM network inhibition [7] 4.01%

COc1ccccc1C1N(c2cc(Cl)ccc2OC)C(=O)C2CCCN21 (configuration not stated)
inactive: growth inhibition [1] 8.71% | growth inhibition [2] 3.69% | viability increase [3] -2.83% | viability [4] 98.7% | viability [5] 96.3% | inhibition [6] 0.445% | RAM network inhibition [7] 2.33%

O=C(Cn1c(-c2cncs2)nc2ccccc21)NCCc1ccccc1
inactive: growth inhibition [1] -6.77% | growth inhibition [2] -8.58% | viability increase [3] -2.77% | viability [4] 99.6% | viability [5] 92.7% | inhibition [6] 1.25% | RAM network inhibition [7] 4.43%

O=c1c2cnn(-c3ccccc3)c2ncn1Cc1cccc(Cl)c1
inactive: growth inhibition [1] 2.21% | growth inhibition [2] 2.59% | viability increase [3] 3.21% | viability [4] 102% | viability [5] 91.7% | inhibition [6] 3.21% | RAM network inhibition [7] 6.55%

CCCCOc1ccc(-c2nc(-c3cccnc3)no2)cc1
inactive: growth inhibition [1] -3.21% | growth inhibition [2] 4.81% | viability increase [3] 4.19% | viability [4] 68.4% | viability [5] 82.9% | inhibition [6] 0.07% | RAM network inhibition [7] 2.29%

CCOC(=O)N1CCN(C(=O)CSc2nnc(-c3cccs3)o2)CC1
inactive: growth inhibition [1] 0.955% | growth inhibition [2] 3.94% | viability increase [3] 0.87% | viability [4] 104% | viability [5] 108% | inhibition [6] 0.595% | RAM network inhibition [7] 1.07%

CCOc1ccc(-n2c(SCC(=O)NCc3ccco3)nc3c(c2=O)SCC3)cc1
inactive: growth inhibition [1] -21.1% | growth inhibition [2] -19.1% | viability increase [3] -3.31% | viability [4] 95.2% | viability [5] 98.4% | inhibition [6] 3.37% | RAM network inhibition [7] 7.34%

COC(=O)c1c(C)nn(-c2ccccc2)c1N
inactive: growth inhibition [1] -12.5% | growth inhibition [2] -19.5% | viability increase [3] -1.39% | viability [4] 108% | viability [5] 98.5% | inhibition [6] 1.2% | RAM network inhibition [7] -0.37%

Brc1cccc(-c2nnc(SCc3ccon3)n2-c2ccccc2)c1
inactive: growth inhibition [1] -5.09% | growth inhibition [2] 3.47% | viability increase [3] -5.94% | viability [4] 92.3% | viability [5] 78.7% | inhibition [6] 1.46% | RAM network inhibition [7] 0.07%

CSc1ccc(Cl)c(C(=O)NCc2ccco2)c1
inactive: growth inhibition [1] -3.93% | growth inhibition [2] 8.44% | viability increase [3] -3.7% | viability [4] 85.8% | viability [5] 81.6% | inhibition [6] 2.33% | RAM network inhibition [7] 5.31%

O=C(CSc1nnc(C2COc3ccccc3O2)o1)N1CCCCC1 (configuration not stated)
inactive: growth inhibition [1] -7.62% | growth inhibition [2] 2.56% | viability increase [3] -0.36% | viability [4] 98.7% | viability [5] 105% | inhibition [6] -0.035% | RAM network inhibition [7] 0.97%

Cc1nc(CCNC(=O)COc2ccccc2)cs1
inactive: growth inhibition [1] -11% | growth inhibition [2] -3.25% | viability increase [3] -0.26% | viability [4] 103% | viability [5] 96.5% | inhibition [6] 1.14% | RAM network inhibition [7] 7.03%

Cc1c(C(=O)OC2CCCC2)[nH]c2c1C(=O)CC(c1ccco1)C2 (configuration not stated)
inactive: growth inhibition [1] -6.06% | growth inhibition [2] -12.3% | viability increase [3] -5.41% | inhibition [6] 1.86% | RAM network inhibition [7] 0.11%
active: viability [4] 15.4% | viability [5] 17.7%

COc1ccccc1C(=O)NC(C)c1nc2ccccc2[nH]1 (configuration not stated)
inactive: growth inhibition [1] -3.51% | growth inhibition [2] -5.35% | viability increase [3] 2.18% | viability [4] 99% | viability [5] 93% | inhibition [6] 3.37% | RAM network inhibition [7] 1.06%

O=C(c1ccccc1S(=O)(=O)NCc1ccccc1)N1CCCCC1
inactive: growth inhibition [1] -1.57% | growth inhibition [2] -5.03% | viability increase [3] -2.89% | viability [4] 98.6% | viability [5] 91% | inhibition [6] 1.01% | RAM network inhibition [7] 1.68%

CC(=O)Nn1cc2c(c1-c1ccccc1)c(=O)n(C)c(=O)n2C
inactive: growth inhibition [1] -10% | growth inhibition [2] -3.13% | viability increase [3] 1.16% | viability [4] 93% | viability [5] 87.2% | inhibition [6] 1.5% | RAM network inhibition [7] 3.01%

Nc1nc(SCC(=O)OCc2ccccc2)[nH]c(=O)c1NC(=O)c1ccco1
inactive: growth inhibition [1] -8.4% | growth inhibition [2] -11.7% | viability increase [3] -1.48% | viability [4] 101% | viability [5] 98.7% | inhibition [6] 1.36% | RAM network inhibition [7] -0.54%

CC(C)CCSc1nnc(Cn2c(=O)sc3ccccc32)n1C
inactive: growth inhibition [1] -10.3% | growth inhibition [2] 2.02% | viability increase [3] 0.27% | viability [4] 79.8% | viability [5] 83.5% | inhibition [6] 1.08% | RAM network inhibition [7] 4.4%

CC1Cc2ccccc2N1C(=O)CCn1c(=O)sc2ccccc21 (configuration not stated)
inactive: growth inhibition [1] -4.26% | growth inhibition [2] -16.9% | viability increase [3] -1.79% | viability [4] 93.3% | viability [5] 85.3% | inhibition [6] 1.17% | RAM network inhibition [7] 3.45%

CCSc1nnc(Cc2cc(=O)[nH]c(=O)[nH]2)n1-c1ccc(F)cc1
inactive: growth inhibition [1] -5.83% | growth inhibition [2] -10.5% | viability increase [3] 0.38% | viability [4] 104% | viability [5] 100% | inhibition [6] 0.9% | RAM network inhibition [7] 1.04%

CCOc1ccc(C2CC(c3ccc(CC)cc3)n3nc(N)nc3N2)cc1 (configuration not stated)
inactive: growth inhibition [1] 1.88% | growth inhibition [2] 21% | viability increase [3] 2.68% | viability [4] 91.5% | viability [5] 83.5% | inhibition [6] 1.54% | RAM network inhibition [7] 3.52%

CCOC(=O)N1CCN(C(=O)c2cc3c(=O)n(C)c4ccccc4c3n2C)CC1
inactive: growth inhibition [1] -9.54% | growth inhibition [2] 1.15% | viability increase [3] -2.85% | viability [4] 94.6% | viability [5] 89.9% | inhibition [6] 1.31% | RAM network inhibition [7] 0.42%

CC1=C(C(N)=O)C(c2cccc(O)c2)n2nc(CCCO)nc2N1 (configuration not stated)
inactive: growth inhibition [1] -9.85% | growth inhibition [2] -1.35% | viability increase [3] -1.07% | viability [4] 101% | viability [5] 104% | inhibition [6] 2.02% | RAM network inhibition [7] 2.87%

COc1ccc(Cc2nnc(SCC(=O)NC(C)c3ccccc3)o2)cc1 (configuration not stated)
inactive: growth inhibition [1] 2.93% | growth inhibition [2] -8.12% | viability increase [3] -1.25% | viability [4] 91.2% | viability [5] 86.8% | inhibition [6] 0.57% | RAM network inhibition [7] 4.19%

Cc1ccc(C)c(NC(=O)CS(=O)(=O)c2cn(C)c3ccccc23)c1
inactive: growth inhibition [1] -7.22% | growth inhibition [2] 2.97% | viability increase [3] -0.69% | viability [4] 103% | viability [5] 98.2% | inhibition [6] 0.025% | RAM network inhibition [7] 1.3%

CCn1c(CCC(=O)Nc2cc(F)ccc2C)nc2cc(S(=O)(=O)N(C)C)ccc21
inactive: growth inhibition [1] -6.57% | growth inhibition [2] -1.81% | viability increase [3] -0.38% | viability [4] 99.5% | viability [5] 97.1% | inhibition [6] 2.07% | RAM network inhibition [7] 6.18%

CCSC1=C(C#N)C(c2ccc(F)cc2)CC(=O)N1 (configuration not stated)
inactive: growth inhibition [1] 5.18% | growth inhibition [2] -4.98% | viability increase [3] 1% | viability [4] 93.4% | viability [5] 101% | inhibition [6] 0.48% | RAM network inhibition [7] 2.29%

COc1cccc(C2CC(c3cccc(Br)c3)n3nc(N)nc3N2)c1 (configuration not stated)
inactive: growth inhibition [1] 2.54% | growth inhibition [2] 4.69% | viability increase [3] -0.49% | viability [4] 96.7% | viability [5] 90.3% | inhibition [6] 0.475% | RAM network inhibition [7] 5.95%

COc1ccc(OC)c(NC(=O)Cn2cnc3c(cnn3-c3ccccc3)c2=O)c1
inactive: growth inhibition [1] 3.69% | growth inhibition [2] 7.43% | viability increase [3] -0.9% | viability [4] 98% | viability [5] 94.2% | inhibition [6] 1.27% | RAM network inhibition [7] 0.95%

C=CCn1c(=O)c(C(=O)Nc2ccccc2OC)c(O)c2ccccc21
inactive: growth inhibition [1] 1.44% | growth inhibition [2] -2.46% | viability increase [3] -2.69% | viability [4] 104% | viability [5] 90.1% | inhibition [6] 2.31% | RAM network inhibition [7] 1.39%

COC(=O)c1cc(COc2ccc3c4c(c(=O)oc3c2)CCCC4)c(C)o1
inactive: growth inhibition [1] 2.28% | growth inhibition [2] 5.14% | viability increase [3] -0.68% | viability [4] 103% | viability [5] 100% | inhibition [6] 0.985% | RAM network inhibition [7] 3.78%

Cc1oc2cc(O)ccc2c(=O)c1Oc1ccccc1Br
inactive: growth inhibition [1] -15.9% | growth inhibition [2] -12.2% | viability increase [3] -3.45% | viability [4] 94% | viability [5] 84.4% | inhibition [6] 1.68% | RAM network inhibition [7] 2.42%
